Here are results for eleven compounds from ChEMBL document CHEMBL4819106, “Aminopyrazole based CDK9 PROTAC sensitizes pancreatic cancer cells to venetoclax” (Bioorg Med Chem Lett, 2021).

pIC50, pKd: −log10 of the molar value. Calls of active or inactive are those of the source. The calls are words filed in the database; no cut-off is given here.

In experiment [1] the target is T1, Protein cereblon/Cyclin-dependent kinase 9 (Homo sapiens, UniProt P50750+Q96SW2). The experiment in a line: Protac activity at CDK9/CRBN in human HEK293 cells assessed as degradation of CDK9 incubated for 24 hrs by Western blot analysis. The experiment is classed as cell-based. The gist of the method: (§1)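 HEK293 cells were treated with increasing concentrations (0.01–10 μM) for 24 hr. Lysates were analysed by western blot for CDK9 degradation.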
Target sequence in this assay (P50750 whole entry): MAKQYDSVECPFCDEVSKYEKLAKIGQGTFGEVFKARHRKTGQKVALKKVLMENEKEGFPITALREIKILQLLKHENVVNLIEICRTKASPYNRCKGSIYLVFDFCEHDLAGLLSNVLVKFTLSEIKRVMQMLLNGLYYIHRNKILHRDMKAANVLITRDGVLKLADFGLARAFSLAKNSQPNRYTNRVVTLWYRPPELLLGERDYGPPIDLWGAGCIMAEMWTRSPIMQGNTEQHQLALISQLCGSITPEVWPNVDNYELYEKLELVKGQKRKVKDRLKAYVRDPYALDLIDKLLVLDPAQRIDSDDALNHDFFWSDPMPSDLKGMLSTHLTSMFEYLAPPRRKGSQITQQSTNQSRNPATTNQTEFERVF
Target sequence in this assay (Q96SW2 whole entry): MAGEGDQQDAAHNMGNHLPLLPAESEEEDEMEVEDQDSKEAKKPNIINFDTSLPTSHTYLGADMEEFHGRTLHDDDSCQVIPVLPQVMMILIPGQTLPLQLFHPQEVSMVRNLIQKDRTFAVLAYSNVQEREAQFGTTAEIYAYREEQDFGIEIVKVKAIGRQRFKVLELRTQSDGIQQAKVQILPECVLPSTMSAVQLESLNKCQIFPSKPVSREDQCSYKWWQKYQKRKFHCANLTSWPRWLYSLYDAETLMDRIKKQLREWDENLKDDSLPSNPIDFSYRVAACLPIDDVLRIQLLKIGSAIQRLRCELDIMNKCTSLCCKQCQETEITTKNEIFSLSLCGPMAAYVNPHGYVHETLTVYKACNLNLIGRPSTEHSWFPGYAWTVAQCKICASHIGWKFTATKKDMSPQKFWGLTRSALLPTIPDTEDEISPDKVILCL
For orientation: Immunoblotting shows a protein as a band on a membrane.

Experiment [2] addresses T2, Cyclin-dependent kinase 5 (Homo sapiens, UniProt Q00535). Kind of experiment: Binding affinity to CDK5 (unknown origin).
Experiment [3] concerns the target T3, Cyclin-dependent kinase 9 (Homo sapiens, UniProt P50750). Kind of experiment: Inhibition of CDK9 (unknown origin).
Experiment [4] concerns the target T3, Cyclin-dependent kinase 9. The experiment in a line: Binding affinity to CDK9 (unknown origin).
Experiment [5] deals with T2, Cyclin-dependent kinase 5. Kind of experiment: Inhibition of CDK5 (unknown origin).
Experiment [6] deals with T1, Protein cereblon/Cyclin-dependent kinase 9. Kind of experiment: Protac activity at CDK9/CRBN in human HEK293 cells assessed as degradation of CDK9 at 0.01 to 10 uM incubated for 24 hrs by Western blot analysis. The experiment is classed as cell-based. As to conditions: dose 0.01-10 µM. The gist of the method: as §1
Target sequence in this assay (P50750 whole entry, looked up): as the sequence (P50750 whole entry) above
Target sequence in this assay (Q96SW2 whole entry, looked up): as the sequence (Q96SW2 whole entry) above
The target in experiment [7] is Cyclin-dependent kinase 7 (Homo sapiens) (UniProt P50613). The experiment in a line: Inhibition of CDK7 in human HEK293 cells assessed as reduction in CDK7 level at 10 uM incubated for 24 hrs by Western blot analysis. The experiment is classed as cell-based. The gist of the method:
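HEK293 cells were treated at indicated concentrations for 24 h. Lysates were analysed by western blot and probed for CDK family members, including CDK7 and CDK9.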

Another experiment has as its system MIA PaCa-2. The experiment in a line: Antiproliferative activity against human MIA PaCa-2 cells assessed as cell growth inhibition at 5 uM measured after 3 days by Prestoblue assay relative to control. It is filed as functional. Particulars: MIA PaCa-2, 72 h, time 3 day, read-out: GI. An outline of the steps: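 MiaPaCa2 cells were exposed for 3 days to single agents (Bcl2-family inhibitors or CDK9 degrader) at equimolar concentration. Viability was read by PrestoBlue.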

T2 sequence (Q00535 whole entry): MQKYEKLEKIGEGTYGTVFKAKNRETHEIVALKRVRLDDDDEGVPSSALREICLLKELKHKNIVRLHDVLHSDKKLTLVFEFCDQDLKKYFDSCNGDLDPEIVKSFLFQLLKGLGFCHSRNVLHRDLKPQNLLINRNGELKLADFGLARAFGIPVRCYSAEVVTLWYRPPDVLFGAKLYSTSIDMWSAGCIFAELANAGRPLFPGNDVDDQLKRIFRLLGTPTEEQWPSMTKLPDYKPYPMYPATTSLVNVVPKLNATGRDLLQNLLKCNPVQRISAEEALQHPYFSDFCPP
T3 sequence (P50750 whole entry): as the sequence (P50750 whole entry) above
Chain of Cyclin-dependent kinase 7 (Homo sapiens) (P50613 whole entry): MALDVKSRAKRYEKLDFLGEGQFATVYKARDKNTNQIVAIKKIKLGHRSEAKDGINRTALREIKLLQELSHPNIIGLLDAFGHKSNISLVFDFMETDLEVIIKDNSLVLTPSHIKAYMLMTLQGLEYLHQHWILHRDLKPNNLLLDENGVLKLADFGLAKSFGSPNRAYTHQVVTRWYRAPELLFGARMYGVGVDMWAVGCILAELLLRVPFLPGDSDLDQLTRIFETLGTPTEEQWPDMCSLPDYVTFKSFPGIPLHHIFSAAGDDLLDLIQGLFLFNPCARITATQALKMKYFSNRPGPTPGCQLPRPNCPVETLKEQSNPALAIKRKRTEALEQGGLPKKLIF

For `O=C(COc1ccc(CC(=O)Nc2cc(C3CCC3)[nH]n2)cc1)NCCCCCCCCNc1cccc2c1C(=O)N(C1CCC(=O)NC1=O)C2=O` (centres undefined), in experiment [1], the DC50 was 1 µM.

For `COc1ccc(CC(=O)Nc2cc(C3CCC3)[nH]n2)cc1`, the pKd in experiment [2] was 6.64; in experiment [4], 5.97. For the same compound, the figures for the pIC50 in experiment [3] and in experiment [5] were 5.97 and 7.49, respectively.

Regarding `O=C(COc1ccc(CC(=O)Nc2cc(C3CCC3)[nH]n2)cc1)NCCCCNc1cccc2c1C(=O)N(C1CCC(=O)NC1=O)C2=O` (centres undefined), the result in experiment [6] was inactive. Regarding `O=C(COc1ccc(CC(=O)Nc2cc(C3CCC3)[nH]n2)cc1)NCCOCCOCCNc1cccc2c1C(=O)N(C1CCC(=O)NC1=O)C2=O` (centres undefined), the outcome in experiment [6] was inactive. Take `O=C(CCCOc1ccc(CC(=O)Nc2cc(C3CCC3)[nH]n2)cc1)NCCCOCCOCCOCCCNc1cccc2c1C(=O)N(C1CCC(=O)NC1=O)C2=O` (centres undefined): in experiment [6], the outcome was inactive.

Consider `CN1CC[C@H](c2c(O)cc(O)c3c(=O)cc(-c4ccccc4Cl)oc23)[C@H](O)C1`, for which the result in experiment [7] was inactive.

As for `O=C(COCCOCCOCCOc1ccc(CC(=O)Nc2cc(C3CCC3)[nH]n2)cc1)NCCCCNc1cccc2c1C(=O)N(C1CCC(=O)NC1=O)C2=O` (centres undefined), the outcome in experiment [6] was inactive. `CC1(C)CCC(c2ccc(Cl)cc2)=C(CN2CCN(c3ccc(C(=O)NS(=O)(=O)c4ccc(N[C@H](CCN5CCOCC5)CSc5ccccc5)c(S(=O)(=O)C(F)(F)F)c4)cc3)CC2)C1` [NAVITOCLAX]: in the experiment on MIA PaCa-2, the inhibition of growth at 5 µM came out at 50%. For `O=C(COCCOCCOCCOc1cccc(CC(=O)Nc2cc(C3CCC3)[nH]n2)c1)NCCOCCOCCNc1cccc2c1C(=O)N(C1CCC(=O)NC1=O)C2=O` (centres undefined), the result in experiment [6] was inactive. Consider `O=C(CCCOc1ccc(CC(=O)Nc2cc(C3CCC3)[nH]n2)cc1)NCCOCCOCCNc1cccc2c1C(=O)N(C1CCC(=O)NC1=O)C2=O` (centres undefined), for which the result in experiment [6] was inactive. Same read-out and setting: the same measure for `O=C(COc1ccc(CC(=O)Nc2cc(C3CCC3)[nH]n2)cc1)NCCCOCCOCCOCCCNc1cccc2c1C(=O)N(C1CCC(=O)NC1=O)C2=O` (centres undefined): “inactive”.

The DC50 is the midpoint of the concentration-degradation curve. The term pKd denotes −log10 of the Kd, conventionally taken in molar units. For orientation: pIC50 means the IC50 on a negative log10 scale, so that one unit is a factor of ten.
